Results reported in ChEMBL document CHEMBL1136721, “QSAR and classification of murine and human soluble epoxide hydrolase inhibition by urea-like compounds” (J Med Chem, 2003).

Tests used:
[1] = biological target: T1, Bifunctional epoxide hydrolase 2 (Homo sapiens, UniProt P34913); assay: Inhibitory activity against human soluble epoxide hydrolase; N/A = could not be determined because of above the highest concentration (500 uM) of inhibitor tested.
T1 sequence (P34913 whole entry): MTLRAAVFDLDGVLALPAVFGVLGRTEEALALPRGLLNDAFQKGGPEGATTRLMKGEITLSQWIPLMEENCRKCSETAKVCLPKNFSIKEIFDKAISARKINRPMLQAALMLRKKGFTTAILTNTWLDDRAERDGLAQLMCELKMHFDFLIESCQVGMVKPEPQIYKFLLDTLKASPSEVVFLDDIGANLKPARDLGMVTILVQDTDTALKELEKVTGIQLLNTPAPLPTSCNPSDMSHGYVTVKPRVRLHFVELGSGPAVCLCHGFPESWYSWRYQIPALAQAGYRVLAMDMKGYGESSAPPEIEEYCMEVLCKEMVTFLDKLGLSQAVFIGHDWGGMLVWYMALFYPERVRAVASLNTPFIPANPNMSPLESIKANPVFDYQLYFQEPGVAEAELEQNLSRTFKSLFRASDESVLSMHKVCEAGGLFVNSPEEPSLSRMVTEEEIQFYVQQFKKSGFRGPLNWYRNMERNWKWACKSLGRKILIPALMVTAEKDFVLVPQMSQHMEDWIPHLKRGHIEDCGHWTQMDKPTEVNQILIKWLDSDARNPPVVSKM
Summary of the method: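 Recombinant human sEH made in baculovirus and affinity-purified (at least 97% pure, no detectable esterase or glutathione transferase activity). 0.20 µM enzyme preincubated with inhibitor for 5 min at 30 °C in pH 7.4 sodium phosphate buffer. Substrate: 40 µM racemic 4-nitrophenyl-trans-2,3-epoxy-3-phenylpropyl carbonate. 4-Nitrophenolate read at 405 nm over 1 min. Triplicate runs; top concentration 500 µM. IC50 by regression of at least five points, with at least two on each side in the linear region.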

[2] = biological target: T2, Bifunctional epoxide hydrolase 2 (Mus musculus, UniProt P34914); assay: Inhibitory activity against murine soluble epoxide hydrolase; N/A = could not be determined because of above the highest concentration (500 uM) of inhibitor tested.
T2 sequence (P34914 whole entry): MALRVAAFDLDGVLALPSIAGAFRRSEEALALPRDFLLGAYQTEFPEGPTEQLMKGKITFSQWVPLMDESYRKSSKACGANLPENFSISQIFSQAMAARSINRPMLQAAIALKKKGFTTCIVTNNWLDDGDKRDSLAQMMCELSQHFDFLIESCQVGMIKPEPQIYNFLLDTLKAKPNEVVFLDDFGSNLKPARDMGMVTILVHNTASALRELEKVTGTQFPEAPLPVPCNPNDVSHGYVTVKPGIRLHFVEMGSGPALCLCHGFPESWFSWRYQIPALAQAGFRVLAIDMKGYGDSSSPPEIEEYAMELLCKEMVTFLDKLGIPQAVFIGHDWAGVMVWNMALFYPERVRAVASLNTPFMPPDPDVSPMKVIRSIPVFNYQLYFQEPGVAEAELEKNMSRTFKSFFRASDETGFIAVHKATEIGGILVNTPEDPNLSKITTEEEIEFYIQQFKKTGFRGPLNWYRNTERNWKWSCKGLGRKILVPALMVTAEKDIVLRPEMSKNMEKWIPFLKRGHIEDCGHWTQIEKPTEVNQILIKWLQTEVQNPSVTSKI
Summary of the method: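 Mouse sEH expressed in baculovirus and affinity-purified (at least 97% pure by SDS-PAGE, no esterase or glutathione transferase activity). 0.10 µM enzyme held with inhibitor 5 min at 30 °C in pH 7.4 sodium phosphate buffer. Then 40 µM racemic 4-nitrophenyl-trans-2,3-epoxy-3-phenylpropyl carbonate added; 4-nitrophenolate followed at 405 nm for 1 min. Done in triplicate up to 500 µM inhibitor. IC50 regressed from at least five points bracketing the midpoint.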

Structure (SMILES) | IC50 [1] | IC50 [2]
CCCCCCNC(=O)NC | Not Active | –
CN(C)C(=O)N(CCCCCC(=O)O)c1ccc(Cl)c(Cl)c1 | Not Active | Not Active
